Legend:
[1] = Toxicity against brine shrimp; type: organism-based; settings: artemia, in vivo; read-out: LD50 (the source's name)
[2] = test system: Radical scavenging activity; test: Antioxidant activity assessed as DPPH radical scavenging activity; type: functional
Method in brief: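 Test sample in EtOH mixed with a 0.1 mM DPPH solution in EtOH (concentration before mixing). Absorbance read at 517 nm after 20 min. Scavenging taken as the drop in DPPH absorbance, expressed as a percentage of a DPPH control without sample. Catechin served as the positive control.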

| Compound | LC50 [1] | IC50 [2] |
| --- | --- | --- |
| O=C(c1cccc(O)c1)c1c(O)cc(O)cc1O | > 100 µM | 66.3 µM |
| COc1cc(O)cc(O)c1C(=O)c1ccc(O)c(O)c1 | > 100 µM | 7.8 µM |
| COc1ccc2cc3[n+](cc2c1OC)CCc1cc2c(cc1-3)OCO2 [BERBERINE CHLORIDE] | 67 µM |  |
| Oc1cc(O)c2c(c1)OC(c1ccc(O)c(O)c1)C(O)C2 (configuration not stated) [CATECHIN] |  | 2.53 µM |
| CC(C)=CCC/C(C)=C/CC1(CC=C(C)C)C(=O)C(O)=Cc2oc3cc(O)cc(O)c3c(=O)c21 (configuration not stated) [GARCINIANONE A] | 7.7 µM | 107 µM |
| CC(C)=CCC/C(C)=C\CC1(CC=C(C)C)C(=O)C(O)=Cc2oc3cc(O)cc(O)c3c(=O)c21 (configuration not stated) [GARCINIANONE B] | 25.8 µM | 145 µM |
| O=C(c1ccc(O)c(O)c1)c1c(O)cc(O)cc1O [MACLURIN] | 43.1 µM | 5.3 µM |

Reference: ChEMBL document CHEMBL1146568, “Xanthones and benzophenones from the stems of Garcinia multiflora” (J Nat Prod, 2003)
